Measurements published in ChEMBL document CHEMBL4196230, “Design, Synthesis, and Blood-Brain Barrier Transport Study of Pyrilamine Derivatives as Histone Deacetylase Inhibitors” (ACS Med Chem Lett, 2018).
Blank lines part the entries; values can stand above or below the molecule they belong to. Activity calls are given as the source filed them. The calls are words filed in the database; no cut-off is given here.

Key:
[1] = target: T1, Protein deacetylase HDAC6 (Mus musculus) (UniProt Q9Z2V5); experiment: Inhibition of mouse HDAC6 expressed in 293T cells at 100 uM using Ac-KGLGK(Ac)-MCA as substrate measured after 30 mins by fluorescence assay relative to control
T1 sequence (whole entry): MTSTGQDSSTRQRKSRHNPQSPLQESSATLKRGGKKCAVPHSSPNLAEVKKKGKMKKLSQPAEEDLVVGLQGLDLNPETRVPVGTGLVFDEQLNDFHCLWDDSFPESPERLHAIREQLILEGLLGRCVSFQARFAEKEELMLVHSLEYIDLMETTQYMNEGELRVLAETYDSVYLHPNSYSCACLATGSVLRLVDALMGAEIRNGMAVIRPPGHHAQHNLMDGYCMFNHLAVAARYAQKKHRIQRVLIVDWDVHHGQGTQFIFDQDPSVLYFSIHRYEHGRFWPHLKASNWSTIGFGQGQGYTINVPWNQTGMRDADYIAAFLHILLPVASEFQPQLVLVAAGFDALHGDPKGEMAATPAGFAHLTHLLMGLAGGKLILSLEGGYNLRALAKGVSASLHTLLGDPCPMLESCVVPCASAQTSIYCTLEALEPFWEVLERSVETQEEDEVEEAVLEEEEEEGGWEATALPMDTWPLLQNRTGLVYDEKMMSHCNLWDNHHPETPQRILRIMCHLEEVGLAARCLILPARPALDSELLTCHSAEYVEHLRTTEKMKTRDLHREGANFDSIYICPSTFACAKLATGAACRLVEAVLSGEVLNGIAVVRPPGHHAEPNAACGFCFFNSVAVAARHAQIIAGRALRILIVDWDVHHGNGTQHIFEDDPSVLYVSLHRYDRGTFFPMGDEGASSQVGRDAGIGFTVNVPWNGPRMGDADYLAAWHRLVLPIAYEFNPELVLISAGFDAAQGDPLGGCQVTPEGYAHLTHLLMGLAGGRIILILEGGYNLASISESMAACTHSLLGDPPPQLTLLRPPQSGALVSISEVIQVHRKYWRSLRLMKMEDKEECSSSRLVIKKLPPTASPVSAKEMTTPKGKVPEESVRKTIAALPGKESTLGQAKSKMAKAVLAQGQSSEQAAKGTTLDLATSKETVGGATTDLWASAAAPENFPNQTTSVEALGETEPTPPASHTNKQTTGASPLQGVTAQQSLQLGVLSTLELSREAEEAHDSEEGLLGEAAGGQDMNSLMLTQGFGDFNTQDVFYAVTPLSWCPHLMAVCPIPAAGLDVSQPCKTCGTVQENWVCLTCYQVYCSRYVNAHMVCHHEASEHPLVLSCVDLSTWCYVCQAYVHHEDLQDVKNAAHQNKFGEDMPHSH

[2] = Substrate activity at PYSOCA in human CMEC/D3 cells assessed as transporter-mediated drug uptake measured for 2 mins at 37degC in presence of tramadol; type: ADME, cell-based
[3] = Substrate activity at PYSOCA in human CMEC/D3 cells assessed as transporter-mediated drug uptake measured for 2 mins at 37degC in presence of choline; type: ADME, cell-based
[4] = target: Histone deacetylase (Homo sapiens) (UniProt Q13547+O15379+Q9UBN7+Q92769+Q9UQL6+Q8WUI4+Q9BY41+Q96DB2+P56524+Q9UKV0+Q969S8); conditions: at 10 µM
[5] = Substrate activity at PYSOCA in human CMEC/D3 cells assessed as transporter-mediated drug uptake clearance assessed per mg protein at 4degC measured after 30 mins; type: ADME, cell-based; conditions: 0.5 h
Method in brief: (§1)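 Uptake by hCMEC/D3 cells followed over time at 37 °C or 4 °C. Clearance was calculated from the initial linear slope, expressed per mg protein. Mean ± S.E., n = 4.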

[6] = Substrate activity at PYSOCA in human CMEC/D3 cells assessed as transporter-mediated drug uptake measured for 2 mins at 37degC in presence of diphenhydramine; type: ADME, cell-based
Method in brief: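 Uptake by hCMEC/D3 cells was measured at various substrate concentrations, at 37 °C for 2 min, with or without diphenhydramine (100 µM). Data were analysed by Michaelis-Menten and Lineweaver-Burk plots using nonlinear least-squares regression (Eqs. 1 and 2). Mean ± S.E., n = 4.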

[7] = Substrate activity at PYSOCA in human CMEC/D3 cells assessed as transporter-mediated drug uptake measured for 2 mins at 37degC in presence of varenicline; type: ADME, cell-based
[8] = Substrate activity at PYSOCA in human CMEC/D3 cells assessed as transporter-mediated drug uptake measured for 2 mins at 37degC in presence of MPP+; type: ADME, cell-based
[9] = Substrate activity at PYSOCA in human CMEC/D3 cells assessed as transporter-mediated drug uptake measured for 2 mins at 37degC in presence of pyrilamine; type: ADME, cell-based
[10] = Substrate activity at PYSOCA in human CMEC/D3 cells assessed as transporter-mediated drug uptake measured for 2 mins at 37degC in presence of L-carnitine; type: ADME, cell-based
[11] = Substrate activity at PYSOCA in human CMEC/D3 cells assessed as transporter-mediated drug uptake measured for 2 mins at 37degC in presence of memantine; type: ADME, cell-based
[12] = Substrate activity at PYSOCA in human CMEC/D3 cells assessed as transporter-mediated drug uptake measured for 2 mins at 37degC in presence of clonidine; type: ADME, cell-based
[13] = Substrate activity at PYSOCA in human CMEC/D3 cells assessed as transporter-mediated drug uptake measured for 2 mins at 37degC in presence of decynium-22; type: ADME, cell-based
[14] = Substrate activity at PYSOCA in human CMEC/D3 cells assessed as transporter-mediated drug uptake clearance assessed per mg protein at 37degC; type: ADME, cell-based; method in brief: as §1
[15] = Substrate activity at PYSOCA in human CMEC/D3 cells assessed as transporter-mediated drug uptake measured for 2 mins at 37degC in presence of TEA; type: ADME, cell-based

inhibition [1]: 16%
Structure (SMILES): COc1ccc(CN(CCN(C)C)c2ccc(C(=O)Nc3cc(I)ccc3N)cn2)cc1

inhibition [1]: 7%
Structure (SMILES): COc1ccc(CN(CCN(C)C)c2ccc(C(=O)Nc3cc(Cl)ccc3N)cn2)cc1

inhibition [1]: 15%
Structure (SMILES): COc1ccc(CN(CCN(C)C)c2ccc(C(=O)Nc3cc(-c4ccco4)ccc3N)cn2)cc1

inhibition [1]: 14%
Structure (SMILES): COc1ccc(CN(CCN(C)C)c2ccc(C(=O)Nc3cc(-c4ccccc4)ccc3N)cn2)cc1

inhibition [1]: 15%
Structure (SMILES): COc1ccc(CN(CCN(C)C)c2ccc(C(=O)Nc3cc(-c4cccs4)ccc3N)cn2)cc1

Activity [2]: Active
inhibition [1]: 18%
Activity [3]: Active
inhibition [4]: Active
Activity [5]: Active
Activity [6]: Active
Activity [7]: Active
Activity [8]: Active
Activity [9]: Active
Activity [10]: Active
Activity [11]: Active
Activity [12]: Active
Activity [13]: Active
CL [14]: 1.26 µL/min
Activity [15]: Active
Structure (SMILES): CC(=O)Nc1ccc(C(=O)Nc2ccccc2N)cc1 [TACEDINALINE]

inhibition [1]: 21%
Structure (SMILES): COc1ccc(CN(CCN(C)C)c2ccc(C(=O)Nc3cc(Br)ccc3N)cn2)cc1

inhibition [1]: 98%
Structure (SMILES): CC(/C=C/C(=O)NO)=C\[C@@H](C)C(=O)c1ccc(N(C)C)cc1
